The values below come from ChEMBL document CHEMBL4406821, “Novel dual inhibitors targeting CDK4 and VEGFR2 synergistically suppressed cancer progression and angiogenesis” (Eur J Med Chem, 2019).

Active and inactive are the calls of the source. The calls are words filed in the database; no cut-off is given here.

In series [1] the target is MAPK/MAK/MRK overlapping kinase (Homo sapiens) (UniProt Q9UQ07). Briefly: Inhibition of recombinant human MOK (1 to 343 residues) at 1 uM using RSRSRSRSRSRSRSR as substrate incubated for 40 mins in presence of [gamma-33P]-ATP by scintillation counting method relative to control.
Series [2] addresses Serine/threonine-protein kinase PAK 5 (Homo sapiens) (UniProt Q9P286). Briefly: Inhibition of recombinant human PAK5 (425 to end residues) at 1 uM using RRRLSFAEPG as substrate incubated for 40 mins in presence of [gamma-33P]-ATP by scintillation counting method relative to control.
The target of series [3] is LIM domain kinase 1 (Homo sapiens) (UniProt P53667). Briefly: Inhibition of recombinant human LIMK1 (285 to 638 residues) at 1 uM using cofilin as substrate incubated for 40 mins in presence of [gamma-33P]-ATP by scintillation counting method relative to control.
Series [4] has as its system Hepatocyte growth factor receptor (Homo sapiens), P08581 [D1246N]. The series is described as follows: Inhibition of recombinant human Met D1246N mutant (974 to end residues) at 1 uM using KKKGQEEEYVFIE as substrate incubated for 40 mins in presence of [gamma-33P]-ATP by scintillation counting method relative to control.
Series [5] concerns the target cGMP-dependent protein kinase 1 (Homo sapiens) (UniProt Q13976). Briefly: Inhibition of recombinant human full length PKG1alpha at 1 uM using RRRLSFAEPG as substrate incubated for 40 mins in presence of [gamma-33P]-ATP by scintillation counting method relative to control.
The subject of a further series is SiHa. The series is described as follows: Antiangiogenic activity against human SiHa cells xenografted in orally dosed NOD/SCID BALB/c mouse assessed as reduction in CD31 expression measured after 21 days by hematoxylin and eosin staining based immunohistochemistry. The series is classed as functional, organism-based. The method, boiled down: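 Female NOD/SCID Balb/c mice, 6–8 weeks old, received 2×10^6 SiHa cells subcutaneously in the right flank. Once tumors reached 100 mm³, mice were randomized, 5 per group, and gavaged once daily for 21 days. Formalin-fixed, paraffin-embedded tumor sections were stained with Ki67 or CD31 antibody (1:100, 4 °C overnight), then biotin secondary and ABC-peroxidase/DAB, with hematoxylin counterstain.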

Series [6] addresses Serine/threonine-protein kinase D2 (Homo sapiens) (UniProt Q9BZL6). Briefly: Inhibition of recombinant human full length PKD2 at 1 uM using KKLNRTLSVA as substrate incubated for 40 mins in presence of [gamma-33P]-ATP by scintillation counting method relative to control.
The nature of series [7]: Toxicity in NOD/SCID BALB/c mouse xenografted with human SiHa cells assessed as toxic effects in kidney at 40 mg/kg, po administered for 48 hrs by hematoxylin and eosin staining method. The series is classed as organism-based. Conditions: in vivo.
Series [8] deals with Protein-tyrosine kinase 2-beta (Homo sapiens) (UniProt Q14289). The series is described as follows: Inhibition of recombinant human full length PYK2 at 1 uM using poly(Glu, Tyr) 4:1 as substrate incubated for 40 mins in presence of [gamma-33P]-ATP by scintillation counting method relative to control.
Series [9] has as its target G protein-coupled receptor kinase 6 (Homo sapiens) (UniProt P43250). Briefly: Inhibition of recombinant human full length GRK6 at 1 uM using casein as substrate incubated for 40 mins in presence of [gamma-33P]-ATP by scintillation counting method relative to control. The method in brief: (§1)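 Tested at a single 1 uM in an outsourced commercial kinase-profiling panel, read as percent inhibition. Each value is the mean of two independent experiments.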

Series [10] addresses Serine/threonine-protein kinase PLK2 (Homo sapiens) (UniProt Q9NYY3). Briefly: Inhibition of recombinant human SNK (65 to 409 residues) at 1 uM using casein as substrate incubated for 40 mins in presence of [gamma-33P]-ATP by scintillation counting method relative to control.
The target of series [11] is Mitogen-activated protein kinase kinase kinase 20 (Homo sapiens) (UniProt Q9NYL2). Briefly: Inhibition of recombinant human full length ZAK at 1 uM using MBP as substrate incubated for 40 mins in presence of [gamma-33P]-ATP by scintillation counting method relative to control.
Mitogen-activated protein kinase kinase kinase 20 (Homo sapiens), sequence (Q9NYL2 2-800 limits assumed): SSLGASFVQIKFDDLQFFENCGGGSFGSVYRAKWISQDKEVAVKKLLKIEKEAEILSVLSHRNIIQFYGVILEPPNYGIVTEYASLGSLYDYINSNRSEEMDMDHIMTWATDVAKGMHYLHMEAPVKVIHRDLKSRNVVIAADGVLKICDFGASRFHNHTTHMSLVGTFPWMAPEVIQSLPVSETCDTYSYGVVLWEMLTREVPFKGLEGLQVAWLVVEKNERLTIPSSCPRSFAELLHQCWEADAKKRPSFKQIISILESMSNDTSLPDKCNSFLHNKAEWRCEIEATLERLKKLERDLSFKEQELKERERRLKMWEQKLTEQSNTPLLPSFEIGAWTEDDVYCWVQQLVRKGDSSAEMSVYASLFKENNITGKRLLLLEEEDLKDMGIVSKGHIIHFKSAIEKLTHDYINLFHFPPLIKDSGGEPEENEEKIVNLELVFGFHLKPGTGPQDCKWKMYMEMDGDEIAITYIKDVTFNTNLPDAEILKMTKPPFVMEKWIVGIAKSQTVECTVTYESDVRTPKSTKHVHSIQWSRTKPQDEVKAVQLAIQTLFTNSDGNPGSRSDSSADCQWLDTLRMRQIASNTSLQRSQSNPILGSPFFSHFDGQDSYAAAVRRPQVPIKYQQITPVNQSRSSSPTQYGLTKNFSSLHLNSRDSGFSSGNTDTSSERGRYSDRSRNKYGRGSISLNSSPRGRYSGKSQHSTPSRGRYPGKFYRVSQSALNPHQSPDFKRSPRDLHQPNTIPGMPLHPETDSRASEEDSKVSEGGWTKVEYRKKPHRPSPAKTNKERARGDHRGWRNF
Series [12] deals with Serine/threonine-protein kinase SIK2 (Homo sapiens) (UniProt Q9H0K1). The series is described as follows: Inhibition of recombinant human SIK2 (1 to 276 residues) at 1 uM using KKKVSRSGLYRSPSMPENLNRPR as substrate incubated for 40 mins in presence of [gamma-33P]-ATP by scintillation counting method relative to control.
In series [13] the target is Transcription initiation factor TFIID subunit 1-like (Homo sapiens) (UniProt Q8IZX4). The series is described as follows: Inhibition of recombinant human TAF1L (1428 to end residues) at 1 uM using RRRFRPASPLRGPPK as substrate incubated for 40 mins in presence of [gamma-33P]-ATP by scintillation counting method relative to control. The method in brief:
as §1

In series [14] the target is T1, Vascular endothelial growth factor receptor 2 (Homo sapiens, UniProt P35968). Briefly: Inhibition of VEGFR2 in HUVEC cells assessed as reduction in Src phosphorylation at 20 to 40 nM incubated for 48 hrs by Western blot analysis. It counts as cell-based. The method in brief:
(§2)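 HUVECs were maintained in 1640 medium with 10% FBS. They were treated with graded concentrations for 48 h, PBS-washed and lysed in RIPA buffer. Immunoblots were probed for total and phospho VEGFR2, STAT3, Akt, Erk1 and Src, each at 1:1000. β-actin served as loading control.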

Series [15] addresses T1, Vascular endothelial growth factor receptor 2. Briefly: Inhibition of recombinant human KDR (790 to end residues) at 1 uM using myelin basic protein as substrate incubated for 40 mins in presence of [gamma-33P]-ATP by scintillation counting method relative to control.
For series [16], the target named is Tau-tubulin kinase 2 (Homo sapiens) (UniProt Q6IQ55). Briefly: Inhibition of recombinant human TTBK2 (1 to331 residues) at 1 uM using casein as substrate incubated for 40 mins in presence of [gamma-33P]-ATP by scintillation counting method relative to control. The method, boiled down: as §1
Tau-tubulin kinase 2 (Homo sapiens), sequence (Q6IQ55 whole entry, the tested form may be a part): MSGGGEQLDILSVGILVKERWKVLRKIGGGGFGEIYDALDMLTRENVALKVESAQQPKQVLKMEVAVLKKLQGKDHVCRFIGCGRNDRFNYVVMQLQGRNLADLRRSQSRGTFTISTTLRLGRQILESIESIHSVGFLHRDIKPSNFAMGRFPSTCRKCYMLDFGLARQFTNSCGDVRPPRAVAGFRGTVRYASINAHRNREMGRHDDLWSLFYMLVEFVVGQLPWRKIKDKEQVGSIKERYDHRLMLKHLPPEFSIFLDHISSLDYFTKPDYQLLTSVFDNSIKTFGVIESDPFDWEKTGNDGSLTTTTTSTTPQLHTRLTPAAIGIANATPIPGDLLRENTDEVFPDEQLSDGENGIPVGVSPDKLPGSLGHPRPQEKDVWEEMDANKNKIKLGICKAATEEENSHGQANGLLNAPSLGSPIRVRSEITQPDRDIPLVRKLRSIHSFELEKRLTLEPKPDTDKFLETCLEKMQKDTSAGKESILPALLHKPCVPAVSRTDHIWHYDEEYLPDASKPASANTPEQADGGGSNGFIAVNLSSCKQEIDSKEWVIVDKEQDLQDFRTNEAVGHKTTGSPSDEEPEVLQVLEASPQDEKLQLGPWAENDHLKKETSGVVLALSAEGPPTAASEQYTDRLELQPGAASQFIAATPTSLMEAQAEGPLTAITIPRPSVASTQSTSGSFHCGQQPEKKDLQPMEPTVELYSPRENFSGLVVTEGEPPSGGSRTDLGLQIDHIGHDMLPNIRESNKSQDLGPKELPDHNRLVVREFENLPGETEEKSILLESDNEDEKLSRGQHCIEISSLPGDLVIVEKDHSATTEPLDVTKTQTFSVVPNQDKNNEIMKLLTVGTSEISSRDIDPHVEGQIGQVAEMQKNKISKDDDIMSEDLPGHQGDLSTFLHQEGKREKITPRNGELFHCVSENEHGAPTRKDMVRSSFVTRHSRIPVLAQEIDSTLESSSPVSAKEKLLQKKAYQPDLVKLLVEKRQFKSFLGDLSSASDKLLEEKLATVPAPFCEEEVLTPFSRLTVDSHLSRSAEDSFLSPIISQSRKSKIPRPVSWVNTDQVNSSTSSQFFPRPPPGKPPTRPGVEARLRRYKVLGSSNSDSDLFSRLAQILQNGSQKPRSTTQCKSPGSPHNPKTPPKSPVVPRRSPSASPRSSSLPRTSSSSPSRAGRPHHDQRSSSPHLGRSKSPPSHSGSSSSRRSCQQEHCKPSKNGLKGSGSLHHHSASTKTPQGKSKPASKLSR
In series [17] the target is T1, Vascular endothelial growth factor receptor 2. The series is described as follows: Inhibition of VEGFR2 in HUVEC cells assessed as reduction in VEGFR2 phosphorylation at 20 to 40 nM incubated for 48 hrs by Western blot analysis. The series is classed as cell-based. The method, boiled down:
as §2
Background: Immunoblotting shows a protein as a band on a membrane.

Series [18] in a line: Toxicity in NOD/SCID BALB/c mouse xenografted with human SiHa cells assessed as body weight at 40 mg/kg, po administered for 21 days. The series is classed as organism-based. As to conditions: in vivo, 504 h. The method, boiled down:
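Female NOD/SCID Balb/c mice, 6–8 weeks, implanted subcutaneously in right flank with 2×10^6 SiHa cells in 100 µL medium. At 100 mm³ tumors, randomized (5 mice/group) to daily oral gavage. Body weight monitored every 3 days; study ended day 21.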

In series [19] the target is T1, Vascular endothelial growth factor receptor 2. As to conditions: HUVEC, 40 nM.
The next series concerns T47D. The series is described as follows: Induction of cell cycle arrest in human T47D cells assessed as accumulation in G2/M phase at 40 nM incubated for 36 hrs by propidium iodide staining based flow cytometry. The series is classed as functional. The method in brief:
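Cells were treated with graded concentrations for 36 h, then fixed overnight in 70% ice-cold ethanol at 4°C and resuspended in PBS. Staining used 50 µg/ml PI plus 5 µg/ml RNase at 37°C for 30 min. DNA content was analysed by FACS to give G0/G1, S and G2/M fractions.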
For orientation: A flow cytometer gives signals particle by particle.

T1 sequence (P35968 whole entry): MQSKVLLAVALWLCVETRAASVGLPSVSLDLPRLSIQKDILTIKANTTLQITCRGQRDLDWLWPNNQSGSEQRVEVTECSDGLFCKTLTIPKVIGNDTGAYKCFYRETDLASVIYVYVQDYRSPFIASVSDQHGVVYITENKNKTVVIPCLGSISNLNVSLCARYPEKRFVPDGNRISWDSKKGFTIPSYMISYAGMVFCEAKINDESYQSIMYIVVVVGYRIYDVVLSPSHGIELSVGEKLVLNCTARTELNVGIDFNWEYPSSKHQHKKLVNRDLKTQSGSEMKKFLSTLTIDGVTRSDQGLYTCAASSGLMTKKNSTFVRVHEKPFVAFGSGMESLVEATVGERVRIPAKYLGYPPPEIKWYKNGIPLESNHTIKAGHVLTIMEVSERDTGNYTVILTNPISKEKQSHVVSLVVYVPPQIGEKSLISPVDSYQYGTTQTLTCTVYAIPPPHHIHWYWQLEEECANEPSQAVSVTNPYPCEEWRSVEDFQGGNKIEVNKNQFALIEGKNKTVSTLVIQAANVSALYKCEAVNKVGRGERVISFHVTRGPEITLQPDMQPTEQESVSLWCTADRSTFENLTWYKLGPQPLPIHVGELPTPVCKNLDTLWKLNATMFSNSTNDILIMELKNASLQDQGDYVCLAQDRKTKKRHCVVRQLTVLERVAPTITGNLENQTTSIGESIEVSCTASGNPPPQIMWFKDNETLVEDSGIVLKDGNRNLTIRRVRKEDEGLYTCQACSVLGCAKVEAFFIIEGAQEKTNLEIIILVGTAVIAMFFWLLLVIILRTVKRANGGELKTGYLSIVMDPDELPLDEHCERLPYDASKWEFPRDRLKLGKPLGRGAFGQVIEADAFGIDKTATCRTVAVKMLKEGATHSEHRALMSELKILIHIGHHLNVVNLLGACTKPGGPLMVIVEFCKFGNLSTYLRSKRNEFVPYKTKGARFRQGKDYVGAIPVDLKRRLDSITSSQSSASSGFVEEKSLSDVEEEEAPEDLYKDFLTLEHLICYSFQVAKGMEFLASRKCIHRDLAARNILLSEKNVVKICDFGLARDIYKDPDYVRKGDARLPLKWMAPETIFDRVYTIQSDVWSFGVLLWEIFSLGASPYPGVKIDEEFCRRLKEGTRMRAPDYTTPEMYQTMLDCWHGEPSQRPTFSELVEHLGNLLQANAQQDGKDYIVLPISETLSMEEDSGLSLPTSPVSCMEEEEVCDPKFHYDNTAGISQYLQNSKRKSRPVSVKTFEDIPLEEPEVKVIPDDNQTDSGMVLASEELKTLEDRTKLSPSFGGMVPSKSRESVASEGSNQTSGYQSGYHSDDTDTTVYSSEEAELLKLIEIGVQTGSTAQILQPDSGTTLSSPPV
cGMP-dependent protein kinase 1 (Homo sapiens), sequence (Q13976 whole entry): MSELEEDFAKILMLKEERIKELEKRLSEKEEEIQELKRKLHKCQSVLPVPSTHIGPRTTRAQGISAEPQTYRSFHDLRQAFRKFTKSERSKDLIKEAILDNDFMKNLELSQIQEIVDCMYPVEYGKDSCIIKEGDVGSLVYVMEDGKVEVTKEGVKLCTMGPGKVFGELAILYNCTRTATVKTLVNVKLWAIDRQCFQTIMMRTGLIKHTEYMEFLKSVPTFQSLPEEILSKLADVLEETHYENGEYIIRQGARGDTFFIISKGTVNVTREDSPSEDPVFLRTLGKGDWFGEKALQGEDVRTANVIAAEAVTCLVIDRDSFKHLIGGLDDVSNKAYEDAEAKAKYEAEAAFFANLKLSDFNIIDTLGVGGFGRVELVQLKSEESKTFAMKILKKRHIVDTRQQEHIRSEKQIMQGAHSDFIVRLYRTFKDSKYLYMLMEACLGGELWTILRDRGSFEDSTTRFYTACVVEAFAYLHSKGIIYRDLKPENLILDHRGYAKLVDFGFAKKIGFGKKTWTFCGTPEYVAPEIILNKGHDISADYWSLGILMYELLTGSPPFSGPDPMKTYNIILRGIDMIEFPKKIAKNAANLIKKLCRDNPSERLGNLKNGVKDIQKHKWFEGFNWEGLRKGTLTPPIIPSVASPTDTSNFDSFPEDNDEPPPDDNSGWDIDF
Serine/threonine-protein kinase PAK 5 (Homo sapiens), sequence (Q9P286 whole entry, looked up, the tested form may be a part): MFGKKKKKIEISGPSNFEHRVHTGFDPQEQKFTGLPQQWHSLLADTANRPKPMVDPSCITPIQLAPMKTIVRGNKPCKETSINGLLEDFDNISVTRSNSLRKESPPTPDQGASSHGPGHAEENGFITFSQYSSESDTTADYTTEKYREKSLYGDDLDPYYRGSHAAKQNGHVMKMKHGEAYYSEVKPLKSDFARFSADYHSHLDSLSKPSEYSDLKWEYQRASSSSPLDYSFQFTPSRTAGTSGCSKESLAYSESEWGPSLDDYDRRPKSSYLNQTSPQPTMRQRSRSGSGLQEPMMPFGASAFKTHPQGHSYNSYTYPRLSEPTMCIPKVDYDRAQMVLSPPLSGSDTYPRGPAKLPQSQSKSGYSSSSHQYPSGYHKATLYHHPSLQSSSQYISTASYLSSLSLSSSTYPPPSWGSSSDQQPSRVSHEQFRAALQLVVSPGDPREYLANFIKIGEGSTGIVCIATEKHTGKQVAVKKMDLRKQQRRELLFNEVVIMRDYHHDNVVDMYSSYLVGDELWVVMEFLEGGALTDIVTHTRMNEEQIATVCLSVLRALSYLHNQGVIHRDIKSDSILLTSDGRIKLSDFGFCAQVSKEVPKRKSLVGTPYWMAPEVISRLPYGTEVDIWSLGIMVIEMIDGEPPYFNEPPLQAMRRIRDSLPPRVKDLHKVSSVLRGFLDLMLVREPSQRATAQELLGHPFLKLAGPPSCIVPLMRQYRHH

One may read the inhibition as the change of the read-out against control, counted positive when it falls. For the compound `Cc1ccc(NC(=O)C2(C(=O)Nc3ccc(Nc4ncc(F)c(-c5cc(F)c6nc(C)n(C(C)C)c6c5)n4)cc3)CC2)cc1`, the inhibition was 25% in [1]; 28% in series [2]; 24% in [3]; 51% in series [4]; 51% in series [5]; “Dose-dependent effect” in the series with SiHa. Further, the inhibition in series [6] worked out at 17%; in [8], 73%; in series [9], 0%; in [10], 47%; in [11], 14%; in series [12], 43%. Also, the inhibition was 0% in series [13], 95% in series [15] and 0% in series [16]. Also, in series [7], the Activity entry is listed as “Non-Toxic”. Further, the inhibition result in series [14] and in series [17] was “Active” in each case.

Regarding `COc1cc2nccc(Oc3ccc(NC(=O)C4(C(=O)Nc5ccc(F)cc5)CC4)cc3)c2cc1OC` [CABOZANTINIB], in series [18], the Activity result is given as “Non-Toxic”. Moreover, in [19], the inhibition result is “Active”. Moreover, the result with T47D was Active.
